Activity data for 24 compounds are collected here from ChEMBL document CHEMBL6177989, “Development of Diaryl Hydrazones for Alleviation of Mitochondrial Oxidative Stress in Preeclampsia” (2025).

Activity calls are given as the source filed them. The rule behind the calls is not given here.

Assay [1] in a line: Antioxidant activity assessed as trolox equivalent of DPPH radical scavenging activity […] measured every 15 mins for 60 mins by absorbance based assay. It counts as functional. In short, it runs like this:
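DPPH radical scavenging by absorbance at 25 °C, compounds at 200 μM antioxidant concentration. Percent scavenging from control vs sample absorbance; 60 min value divided by 60 min Trolox value to give Trolox equivalents. Mean ± SD, four independent repeats.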
On the technique in general: The DPPH test is a chemical assay of radical scavenging.

Assay [2] in a line: Antioxidant activity assessed as trolox equivalent of ORAC radical scavenging activity […] measured every 2 mins for 60 mins by UV-Vis / fluorescence plate reader based analysis. It counts as functional. In short, it runs like this:
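ORAC: fluorescein with AAPH, fluorescence read 30 times; net AUC relative to AAPH control and no-AAPH maximum. Compounds at 80 μM; Trolox calibration (3.125–100 μM) of percent scavenging vs ln concentration gives Trolox equivalent concentration. 25 °C; mean ± SD, three independent repeats.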

Assay [3] can be described thus: Antioxidant activity assessed as trolox equivalent of ABTS radical scavenging activity at […] measured up to 12 mins by absorbance based analysis. The assay is classed as functional. In short, it runs like this: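 ABTS radical generated 12–24 h before assay; compounds tested at 500 μM final antioxidant concentration; absorbance read on plate reader at 25 °C. Percent scavenging standardized to Trolox scavenging to give Trolox equivalents; mean ± SD of three independent repeats.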

Another assay deals with HTR-8/SVneo. Nature of the assay: Antioxidant activity in H2O2 induced human HTR-8/SVneo cells assessed as reduction in sFLT-1 protein expression at 0.1 to 50 uM preincubated for 30 mins followed by H2O2 addition and measured after 20 hrs by ELISA method. The settings on record: dose 0.1-50 µM, time 20.5 hrs. It counts as functional, cell-based. A digest of the protocol:
(§1)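 HTR-8/SVneo cells in RPMI with 5% FBS, 37 °C, 5% CO2, pretreated 30 min with 0.1–50 μM compound, then 100 μM H2O2 for 20 h with compound present throughout. Supernatant sFLT-1 measured by human VEGFR1 ELISA; MitoTEMPO as reference antioxidant; 5 repeat experiments.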
(ELISA stands for enzyme-linked immunosorbent assay.)

Assay [4] in a line: Antioxidant activity in H2O2 induced human HTR-8/SVneo cells assessed as reduction in sFLT-1 protein expression at 0.1 to 50 uM preincubated for 30 mins followed by H2O2 addition and measured after 20 hrs by ELISA method relative to MitoTEMPO. The assay is classed as functional. Also on record: scale not given: the % may be the effect or the level left. The settings on record: dose 0.1-50 µM, time 20.5 hrs. In short, it runs like this:
as §1

A short description of assay [5]: Antioxidant activity in H2O2 induced human HTR-8/SVneo cells assessed as reduction in mitochondrial derived ROS production at 50 uM preincubated for 30 mins followed by H2O2 addition and measured after 20 hrs by MitoSOX red staining based immunofluorescence analysis relative to control. The settings on record: time 20.5 hrs. Also on record: scale not given: the % may be the effect or the level left. The assay is classed as functional. A digest of the protocol:
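HTR8 cells pretreated 30 min with 50 μM compound, then 100 μM H2O2 for 20 h. Mitochondrial superoxide imaged with MitoSOX Red by fluorescence microscopy at 20×; OD per cell surface area over 3 high-power fields per sample, n = 4 per group; median [IQR], Mann–Whitney U test.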

As to `COc1ccc(N/N=C(\C)c2ccc([N+](=O)[O-])cc2)cc1`, the Activity entry in assay [1] and in assay [3] was “Weak_effect” in each case. Further, the result in assay [2] was Active.
Take `CN(C)c1ccc(/C=N/Nc2ccc(C(F)(F)F)cc2)cc1`: the result (with HTR-8/SVneo; in assay [1]; in assay [2]; in assay [3]) was Active.
Consider `FC(F)(F)c1cccc(N/N=C/c2ccc(/C=N/Nc3cccc(C(F)(F)F)c3)cc2)c1`, for which the outcome (in the assay with HTR-8/SVneo; in assay [1]; in assay [2]; in assay [3]) was Active.
In the case of `Cc1ccc(C)c(N/N=C/c2ccc3ccccc3c2)c1`, the result in assay [1], in assay [2] and in assay [3] was Active.
As to `COc1ccc(N/N=C/c2ccc3ccccc3c2)cc1`, the outcome in assay [1], in assay [2] and in assay [3] was Active.
Turning to `COc1ccc(N/N=C/c2ccc(/C=N/Nc3ccc(OC)cc3)cc2)cc1`, the outcome in assay [1], in assay [2] and in assay [3] was Active.
With `CN(C)c1ccc(/C=N/Nc2ccccc2C(F)(F)F)cc1`, the outcome (in the assay with HTR-8/SVneo; in assay [1]; in assay [2]; in assay [3]) was Active.
For the compound `COc1ccc(N/N=C/c2ccc([N+](=O)[O-])cc2)cc1`, the outcome in assay [2] was Active.
On to `C/C(=N\Nc1ccccc1)c1ccc(C)cc1`, for which the result in assay [1], in assay [2] and in assay [3] was Active.
Turning to `COc1ccc(/C(C)=N/Nc2ccccc2)c(O)c1`, the outcome in assay [1], in assay [2] and in assay [3] was Active.
Take `C/C(=N\Nc1cc(C)ccc1C)c1ccc([N+](=O)[O-])cc1`: the Activity entry in assay [1] and in assay [3] was “Weak_effect” throughout. For the same compound, the outcome in assay [2] was Active.
With `CN(C)c1ccc(/C=N/Nc2cccc(C(F)(F)F)c2)cc1`, the outcome (with HTR-8/SVneo; in assay [1]; in assay [2]; in assay [3]) was Active. The Activity in assay [4] is listed as 10%; in assay [5], 50%.
Turning to `C(=N\Nc1ccccc1)/c1c[nH]c2ccccc12`, the result in assay [1], in assay [2] and in assay [3] was Active.
Take `O=[N+]([O-])c1ccc(/C=N/Nc2cccc(C(F)(F)F)c2)cc1`: the result (in the assay on HTR-8/SVneo; in assay [1]; in assay [2]; in assay [3]) was Active.
Take `O=[N+]([O-])c1cccc(N/N=C/c2ccc3ccccc3c2)c1`: the outcome in assay [1] and in assay [3] was Active. The Activity result in assay [2] is “Weak_effect”.
For the compound `FC(F)(F)c1ccccc1N/N=C/c1c2ccccc2cc2ccccc12`, the result in assay [1] and in assay [3] was Active. The Activity entry in assay [2] is “Weak_effect”.
Take `Clc1ccc(N/N=C/c2ccc3ccccc3c2)cc1`: the result in assay [1] and in assay [3] was Active.
Take `COc1ccc(/C=N/Nc2cccc(C(F)(F)F)c2)cc1OC`: the result (in the assay on HTR-8/SVneo; in assay [1]; in assay [2]; in assay [3]) was Active. In assay [4], the Activity amounted to 10%.
For the compound `COc1ccc(/C=N/Nc2ccc(C(F)(F)F)cc2)c(O)c1`, the outcome (in the assay on HTR-8/SVneo; in assay [1]; in assay [2]; in assay [3]) was Active.
Regarding `Fc1c(F)c(F)c(/C=N/Nc2ccc(C(F)(F)F)cc2)c(F)c1F`, the result (in the assay with HTR-8/SVneo; in assay [1]; in assay [2]; in assay [3]) was Active.
In the case of `C(=N\Nc1ccccc1)/c1ccc2ccccc2c1`, the result in assay [1], in assay [2] and in assay [3] was Active.
On to `C/C(=N\Nc1ccccc1)c1ccc(Cl)cc1`, for which the outcome in assay [1], in assay [2] and in assay [3] was Active.
Consider `COc1ccc(N/N=C(\C)c2cc3ccc(OC)cc3oc2=O)cc1`, for which the outcome in assay [1], in assay [2] and in assay [3] was Active.
On to `C/C(=N\Nc1cc(C)ccc1C)c1cccc([N+](=O)[O-])c1`, for which the Activity entry in assay [1] and in assay [3] was “Weak_effect” throughout. For the same compound, in assay [2], the outcome was Active.
